Assay type in all cases: cell-based
The target in experiment [1] is T1, Dihydroorotate dehydrogenase (quinone), mitochondrial (Homo sapiens, UniProt Q02127). Put plainly: Inhibition of DHODH in human HEK293 cells transfected with ISRE-luciferase reporter gene assessed as increase in 125 IU/ml IFN-alpha stimulated IFIT3 mRNA expression at 80 uM measured after 16 hrs by RT-qPCR analysis relative to control. A digest of the protocol: (§1)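 ISRE-Luc HEK cells co-treated with increasing IFN-α concentrations and DMSO or compound (80 µM) for 16 h. Total RNA extracted from 2×10^5 cells with DNase step; qPCR 35 cycles. CT values normalized to RPL13A and unstimulated controls (2^-ΔΔCT), expressed as fold change versus DMSO alone. Three independent experiments; two-way ANOVA with Bonferroni.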
T1 sequence (Q02127 whole entry): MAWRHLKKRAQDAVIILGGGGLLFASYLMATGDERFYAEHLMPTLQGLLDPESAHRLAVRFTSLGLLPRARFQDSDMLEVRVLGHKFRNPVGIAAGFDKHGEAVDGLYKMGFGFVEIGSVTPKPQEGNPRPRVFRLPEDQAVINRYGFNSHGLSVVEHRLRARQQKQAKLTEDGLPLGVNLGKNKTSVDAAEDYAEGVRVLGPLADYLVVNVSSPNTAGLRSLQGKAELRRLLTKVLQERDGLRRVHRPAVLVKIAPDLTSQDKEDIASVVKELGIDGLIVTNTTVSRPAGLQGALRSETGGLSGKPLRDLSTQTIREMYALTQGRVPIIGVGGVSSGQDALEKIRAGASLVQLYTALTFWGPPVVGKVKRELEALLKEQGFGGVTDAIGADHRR
On the technique in general: A reporter such as luciferase makes a cellular process visible.

Experiment [2] addresses T1, Dihydroorotate dehydrogenase (quinone), mitochondrial. Put plainly: Inhibition of DHODH in human HEK-293 cells transfected with ISRE-luciferase reporter gene assessed as increase in 150 IU/ml IFN-alpha mediated cellular response at 80 uM in presence of AZD6738 ATR inhibitor measured after 24 hrs by luciferase reporter gene assay. The following applies: HEK293. The procedure, abridged: (§2)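 ISRE-Luc HEK-293 cells given IFN-α (150 IU/ml) alone or with test compound (80 µM), with or without the MRE11 inhibitor mirin, ATR inhibitor AZD6738, CHK1 inhibitor PF477736 or P300/CBP inhibitor C636. Firefly luciferase read 24 h later, normalized to IFN-α alone. Means ± SD of at least three independent experiments.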

Experiment [3] shares this target. As to the kind of experiment: Inhibition of DHODH in human HEK-293 cells transfected with ISRE-luciferase reporter gene assessed as increase in 150 IU/ml IFN-alpha mediated cellular response at 80 uM in presence of P300/CBP measured after 24 hrs by luciferase reporter gene assay. The following applies: HEK293. A digest of the protocol: as §2
Experiment [4] shares this target. As to the kind of experiment: Inhibition of DHODH in human HEK293 cells transfected with ISRE-luciferase reporter gene assessed as increase in 125 IU/ml IFN-alpha stimulated […] mRNA expression at 80 uM measured after 16 hrs by RT-qPCR analysis relative to control. The procedure, abridged: as §1
Experiment [5] has the same target. Put plainly: Inhibition of DHODH in human HEK293 cells transfected with ISRE-luciferase reporter gene assessed as increase in 30 IU/ml IFN-alpha stimulated […] mRNA expression at 80 uM measured after 16 hrs by RT-qPCR analysis relative to control. The procedure, abridged: as §1
Experiment [6] has the same target. Put plainly: Inhibition of DHODH in human HEK293 cells transfected with ISRE-luciferase reporter gene assessed as increase in 250 IU/ml IFN-alpha stimulated MX2 mRNA expression at 80 uM measured after 16 hrs by RT-qPCR analysis relative to control. A digest of the protocol: as §1
The target is the same in experiment [7]. As to the kind of experiment: Inhibition of DHODH in human HEK293 cells transfected with ISRE-luciferase reporter gene assessed as increase in 60 IU/ml IFN-alpha stimulated DDX58 mRNA expression at 80 uM measured after 16 hrs by RT-qPCR analysis relative to control. A digest of the protocol:
as §1

For experiment [8] the target is unchanged. Put plainly: Inhibition of DHODH in human HEK293 cells transfected with ISRE-luciferase reporter gene assessed as increase in 250 IU/ml IFN-alpha stimulated […] mRNA expression at 80 uM measured after 16 hrs by RT-qPCR analysis relative to control. A digest of the protocol: as §1
Experiment [9] shares this target. As to the kind of experiment: Inhibition of DHODH in human HEK293 cells transfected with ISRE-luciferase reporter gene assessed as increase in 30 IU/ml IFN-alpha stimulated DDX58 mRNA expression at 80 uM measured after 16 hrs by RT-qPCR analysis relative to control. A digest of the protocol: as §1
Experiment [10] shares this target. Put plainly: Inhibition of DHODH in human HEK293 cells assessed as increase in 125 IU/ml IFN-alpha stimulated ISG15 mRNA expression at 80 uM measured after 16 hrs by RT-qPCR analysis relative to control. The procedure, abridged: as §1
The target is the same in experiment [11]. As to the kind of experiment: Inhibition of DHODH in human HEK-293 cells transfected with ISRE-luciferase reporter gene assessed as increase in 150 IU/ml IFN-alpha mediated cellular response at 80 uM in presence of PF477736 CHK1 inhibitor measured after 24 hrs by luciferase reporter gene assay. The following applies: HEK293. The procedure, abridged: as §2

Experiment [12] shares this target. As to the kind of experiment: Inhibition of DHODH in human HEK293 cells transfected with ISRE-luciferase reporter gene assessed as increase in 250 IU/ml IFN-alpha stimulated PML mRNA expression at 80 uM measured after 16 hrs by RT-qPCR analysis relative to control. The procedure, abridged: as §1
Experiment [13] shares this target. Put plainly: Inhibition of DHODH in human HEK293 cells transfected with ISRE-luciferase reporter gene assessed as increase in 30 IU/ml IFN-alpha stimulated PKR mRNA expression at 80 uM measured after 16 hrs by RT-qPCR analysis relative to control. The procedure, abridged:
as §1

The target is the same in experiment [14]. Put plainly: Inhibition of DHODH in human HEK293 cells transfected with ISRE-luciferase reporter gene assessed as increase in 250 IU/ml IFN-alpha stimulated IFIT2 mRNA expression at 80 uM measured after 16 hrs by RT-qPCR analysis relative to control. The procedure, abridged: as §1
For experiment [15] the target is unchanged. As to the kind of experiment: Inhibition of DHODH in human HEK-293 cells transfected with ISRE-luciferase reporter gene assessed as increase in IFN-alpha mediated cellular response at 80 uM in presence of DHO measured after 24 hrs by luciferase reporter gene assay. The note with it: HEK293. A digest of the protocol:
(§3)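 ISRE-Luc HEK-293 cells exposed to increasing IFN-α concentrations with DMSO or compound (80 µM), supplemented with uridine (125 µM) or with 3 mM orotate or DHO. Reporter luciferase read after 24 h, normalized to DMSO + IFN-α 250 IU/ml. Means ± SD of three independent experiments; two-way ANOVA.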

Experiment [16] has the same target. As to the kind of experiment: Inhibition of DHODH in human HEK-293 cells transfected with ISRE-luciferase reporter gene assessed as increase in IFN-alpha mediated cellular response at 80 uM in presence of orotate measured after 24 hrs by luciferase reporter gene assay. The note with it: HEK293. A digest of the protocol: as §3
For experiment [17] the target is unchanged. As to the kind of experiment: Inhibition of DHODH in human HEK293 cells transfected with ISRE-luciferase reporter gene assessed as increase in 60 IU/ml IFN-alpha stimulated ISG15 mRNA expression at 80 uM measured after 16 hrs by RT-qPCR analysis relative to control. The procedure, abridged:
(§4)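 HEK-293 ISRE-Luc cells (DMEM, 10% FCS, 37°C, 5% CO2) were given increasing IFN-α doses together with DMSO or compound at 80 μM, then harvested at 16 h. RNA was extracted from 2×10^5 cells with DNase treatment. Transcripts were run by qPCR for 35 cycles and normalized to RPL13A and to unstimulated controls by 2^-ΔΔCT. Values are fold change versus DMSO; three independent experiments; two-way ANOVA with Bonferroni.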

For experiment [18] the target is unchanged. As to the kind of experiment: Inhibition of DHODH in human HEK293 cells transfected with ISRE-luciferase reporter gene assessed as increase in 125 IU/ml IFN-alpha stimulated IFITM3 mRNA expression at 80 uM measured after 16 hrs by RT-qPCR analysis relative to control. The procedure, abridged:
as §1

Experiment [19] shares this target. As to the kind of experiment: Inhibition of DHODH in human HEK293 cells transfected with ISRE-luciferase reporter gene assessed as increase in 60 IU/ml IFN-alpha stimulated PKR mRNA expression at 80 uM measured after 16 hrs by RT-qPCR analysis relative to control. A digest of the protocol: as §4

Calls of active or inactive are those of the source. The rule behind the calls is not given here.

As to `O=C1OC2(CCCCC2)c2ccn(C3CC3)c(=O)c21`, the fold change (FC) in [1] is 99; in [4], 117; in experiment [5], 44; in experiment [6] it was 28; in experiment [7] it was 23; in experiment [8], 143. Moreover, the fold change (FC) in experiment [9] stood at 16; in [10], 200; in [12] it was 5; in experiment [13], 2; in [14] it was 165; in experiment [17], 163. Further, the results for the fold change (FC) in [18] and in [19] were 14 and 3, respectively. Further, the result in experiment [2], in [3], in experiment [11] and in experiment [16] was inactive. For the same compound, the outcome in [15] was Active.

Values taken from ChEMBL document CHEMBL4680118, “Cerpegin-derived furo[3,4-c]pyridine-3,4(1H,5H)-diones enhance cellular response to interferons by de novo pyrimidine biosynthesis inhibition” (Eur J Med Chem, 2020).
